Measured values taken from ChEMBL document CHEMBL4196201, “Discovery of N-(4-{[5-Fluoro-7-(2-methoxyethoxy)quinazolin-4-yl]amino}phenyl)-2-[4-(propan-2-yl)-1 H-1,2,3-triazol-1-yl]acetamide (AZD3229), a Potent Pan-KIT Mutant Inhibitor for the Treatment of Gastrointestinal Stromal Tumors” (J Med Chem, 2018).
In brackets after ≈: the same amount, converted by molar mass. Activity calls are given as the source filed them. No cut-off for these calls is given here.

Assays:
[1] = Cytotoxicity in mouse parental BA/F3 cells incubated for 72 hrs by MTS assay; type: cell-based, BaF3
[2] = Solubility in pH 6.5 phosphate buffer at 37 degC; type: physicochemical
Summary of the method: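 Solubility of crystalline Form A was measured in pH6.5 phosphate buffer at 37°C.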

[3] = Efflux ratio in human Caco2 cells at 10 uM at pH 6.5; conditions: Caco-2, pH 6.5
[4] = Protein binding in mouse plasma assessed as unbound fraction level; type: ADME, cell-free
[5] = Protein binding in rat plasma assessed as unbound fraction level; type: ADME, cell-free
[6] = Protein binding in dog plasma assessed as unbound fraction level; type: ADME, cell-free, Canis lupus familiaris
[7] = Protein binding in human plasma assessed as unbound fraction level; type: ADME, cell-free
[8] = Intrinsic clearance in rat hepatocytes assessed per million cells; type: ADME, cell-based, Hepatocyte; conditions: read-out: CLH
[9] = Intrinsic clearance in dog hepatocytes assessed per million cells; type: ADME, cell-based, Canis lupus familiaris, Hepatocyte; conditions: read-out: CLH
[10] = target: Voltage-gated inwardly rectifying potassium channel KCNH2 (Homo sapiens, UniProt Q12809); assay: Inhibition of human ERG
[11] = Clearance in CD1 mouse at 10 umol/kg, iv; type: ADME, organism-based; conditions: in vivo
Summary of the method: (§1)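 PK was run in CD1 mice with an iv dose of 10 μMol/kg and an oral dose of 21 μMol/kg. Cl, Vdss, t1/2 and F% were derived.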

[12] = Volume of distribution at steady state in CD1 mouse at 10 umol/kg, iv; type: ADME, organism-based; conditions: in vivo, read-out: Vdss
Summary of the method: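 PK in CD1 mice given an iv dose of 10 μMol/kg, alongside a separate oral dose of 21 μMol/kg. Clearance, Vdss, half-life and oral bioavailability were derived from these profiles.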

[13] = Half life in CD1 mouse at 21 umol/kg, po; type: ADME, organism-based; conditions: in vivo; summary of the method: as §1
[14] = Oral bioavailability in CD1 mouse at 21 umol/kg; type: ADME, organism-based; conditions: in vivo; summary of the method: as §1
[15] = Clearance in Han Wistar rat at 1 umol/kg, iv; type: ADME, organism-based; conditions: in vivo
Summary of the method: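 PK was run in Han Wistar rats with an iv dose of 1 μMol/kg and an oral dose of 2.1 μMol/kg. Cl, Vdss, t1/2 and F% were derived.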

[16] = Volume of distribution at steady state in Han Wistar rat at 1 umol/kg, iv; type: ADME, organism-based; conditions: in vivo, read-out: Vdss
Summary of the method: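 Han Wistar rat PK study using an iv dose of 1 μMol/kg and an oral dose of 2.1 μMol/kg. Clearance, Vdss, t1/2 and F% were derived.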

[17] = Oral bioavailability in Han Wistar rat at […]; type: ADME, organism-based; conditions: in vivo
[18] = Clearance in dog rat at 1 umol/kg, iv; type: ADME, organism-based, Canis lupus familiaris; conditions: in vivo
[19] = Volume of distribution at steady state in dog […] at 1 umol/kg, iv; type: ADME, organism-based, Canis lupus familiaris; conditions: in vivo, read-out: Vdss
[20] = Half life in dog rat at […], po; type: ADME, organism-based, Canis lupus familiaris; conditions: in vivo
[21] = Oral bioavailability in dog at […]; type: ADME, organism-based, Canis lupus familiaris; conditions: in vivo
Mus musculus [22] = assay: Inhibition of Kit exon 11 deletion (557 to 558 residues) and D816H mutant phosphorylation (unknown origin) transfected in mouse BA/F3 cells allografted in CB17 SCID mouse at 20 mg/kg, po administered as single dose measured after 8 hrs; type: functional, organism-based
Summary of the method: (§2)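 A single 20 mg/kg p.o. dose was given to mice carrying exon 11 del/D816H Ba/F3 allografts. Tumor pKIT, pERK and pAKT were measured over a timecourse, with free compound cover tracked in the same study.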

Mus musculus [23] = assay: Inhibition of Kit exon 11 deletion (557 to 558 residues) and D816H mutant phosphorylation (unknown origin) transfected in mouse BA/F3 cells allografted in CB17 SCID mouse at 20 mg/kg, po administered as single dose measured after 24 hrs; type: functional, organism-based; summary of the method: as §2
Mus musculus [24] = assay: Inhibition of Kit exon 11 deletion (557 to 558 residues) and D816H mutant (unknown origin) transfected in mouse BA/F3 cells allografted in CB17 SCID mouse assessed as reduction in ERK phosphorylation at 20 mg/kg, po administered as single dose measured after 24 hrs; type: functional, organism-based; summary of the method: as §2
Mus musculus [25] = assay: Inhibition of Kit exon 11 deletion (557 to 558 residues) and D816H mutant (unknown origin) transfected in mouse BA/F3 cells allografted in CB17 SCID mouse assessed as reduction in AKT phosphorylation at 20 mg/kg, po administered as single dose measured after 24 hrs; type: functional, organism-based; summary of the method: as §2
BaF3 [26] = assay: Antitumor activity against mouse BA/F3 cells expressing Kit exon 11 deletion (557 to 558 residues) and D816H mutant (unknown origin) allografted in CB17 SCID mouse assessed as inhibition of tumor growth at 2 mg/kg, po bid measured on last day of dosing; type: functional; conditions: read-out: TGI
Summary of the method: (§3)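 Ba/F3 cells bearing the KIT exon 11 del/D816H or exon 11 del/V654A mutation were grown as allografts in mice. Compounds were given p.o. once (QD) or twice daily (BD), and vehicle was given BD p.o. Tumor growth inhibition and regression (%) were taken on the last day of dosing. p-values were calculated relative to vehicle.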

BaF3 [27] = assay: Antitumor activity against mouse BA/F3 cells expressing Kit exon 11 deletion (557 to 558 residues) and D816H mutant (unknown origin) allografted in CB17 SCID mouse assessed as inhibition of tumor growth at 20 mg/kg, po bid measured on last day of dosing; type: functional; conditions: read-out: TGI; summary of the method: as §3
BaF3 [28] = assay: Antitumor activity against mouse BA/F3 cells expressing Kit exon 11 deletion (557 to 558 residues) and V654 mutant (unknown origin) allografted in CB17 SCID mouse assessed as tumor regression at 2 mg/kg, po bid measured on last day of dosing; type: functional; summary of the method: as §3
[29] = tested on: Mast/stem cell growth factor receptor Kit (Homo sapiens), P10721 [UNDEFINED MUTATION]
[30] = tested on: Mast/stem cell growth factor receptor Kit (Homo sapiens), P10721 [UNDEFINED MUTATION]; remark: listed apart in the source
[31] = tested on: Mast/stem cell growth factor receptor Kit (Homo sapiens), P10721 [UNDEFINED MUTATION]; remark: listed apart in the source
[32] = target: Mast/stem cell growth factor receptor Kit (Homo sapiens) (UniProt P10721)
[33] = target: Mast/stem cell growth factor receptor Kit (Homo sapiens) (UniProt P10721); remark: listed apart in the source
[34] = target: Mast/stem cell growth factor receptor Kit (Homo sapiens) (UniProt P10721); remark: listed apart in the source
[35] = tested on: Mast/stem cell growth factor receptor Kit (Homo sapiens), P10721 [UNDEFINED MUTATION]; remark: listed apart in the source
[36] = tested on: Mast/stem cell growth factor receptor Kit (Homo sapiens), P10721 [UNDEFINED MUTATION]; remark: listed apart in the source
[37] = tested on: Mast/stem cell growth factor receptor Kit (Homo sapiens), P10721 [UNDEFINED MUTATION]; remark: listed apart in the source
[38] = tested on: Mast/stem cell growth factor receptor Kit (Homo sapiens), P10721 [V560D,D816H]
Sequence of Mast/stem cell growth factor receptor Kit (Homo sapiens), P10721 [V560D,D816H] (P10721 whole entry V560D/D816H): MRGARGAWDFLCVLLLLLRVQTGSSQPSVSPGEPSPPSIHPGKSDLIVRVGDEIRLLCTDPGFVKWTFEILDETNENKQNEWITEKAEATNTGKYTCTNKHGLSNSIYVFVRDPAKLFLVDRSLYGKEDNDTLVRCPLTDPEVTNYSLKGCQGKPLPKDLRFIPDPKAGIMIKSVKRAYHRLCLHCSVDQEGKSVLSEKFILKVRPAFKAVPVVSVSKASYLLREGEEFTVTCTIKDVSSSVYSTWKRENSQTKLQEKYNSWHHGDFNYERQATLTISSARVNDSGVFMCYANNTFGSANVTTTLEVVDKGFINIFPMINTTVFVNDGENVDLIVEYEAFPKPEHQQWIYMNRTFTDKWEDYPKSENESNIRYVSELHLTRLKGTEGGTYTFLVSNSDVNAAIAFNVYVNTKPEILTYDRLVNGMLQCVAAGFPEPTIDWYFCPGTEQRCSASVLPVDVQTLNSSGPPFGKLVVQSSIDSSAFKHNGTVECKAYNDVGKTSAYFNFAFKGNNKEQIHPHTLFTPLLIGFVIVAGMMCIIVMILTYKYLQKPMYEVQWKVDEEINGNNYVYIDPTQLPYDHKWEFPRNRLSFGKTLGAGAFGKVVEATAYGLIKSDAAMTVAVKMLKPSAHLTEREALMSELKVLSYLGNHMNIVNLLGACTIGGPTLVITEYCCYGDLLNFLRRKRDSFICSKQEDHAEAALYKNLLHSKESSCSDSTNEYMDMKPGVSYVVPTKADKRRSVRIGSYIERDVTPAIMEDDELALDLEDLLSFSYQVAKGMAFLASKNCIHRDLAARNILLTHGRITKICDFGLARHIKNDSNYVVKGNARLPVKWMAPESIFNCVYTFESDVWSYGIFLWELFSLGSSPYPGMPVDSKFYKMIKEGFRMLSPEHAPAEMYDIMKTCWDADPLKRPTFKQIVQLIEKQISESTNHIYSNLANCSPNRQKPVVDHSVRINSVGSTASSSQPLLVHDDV

Sequence of Mast/stem cell growth factor receptor Kit (Homo sapiens) (P10721 whole entry): as the sequence (P10721 whole entry V560D/D816H) above, with D560V, H816D counted along it
Sequence of Mast/stem cell growth factor receptor Kit (Homo sapiens), P10721 [UNDEFINED MUTATION] (P10721 whole entry, looked up, stated change not applied): as the sequence (P10721 whole entry V560D/D816H) above, with D560V, H816D counted along it
Sequence of Voltage-gated inwardly rectifying potassium channel KCNH2 (Q12809 whole entry): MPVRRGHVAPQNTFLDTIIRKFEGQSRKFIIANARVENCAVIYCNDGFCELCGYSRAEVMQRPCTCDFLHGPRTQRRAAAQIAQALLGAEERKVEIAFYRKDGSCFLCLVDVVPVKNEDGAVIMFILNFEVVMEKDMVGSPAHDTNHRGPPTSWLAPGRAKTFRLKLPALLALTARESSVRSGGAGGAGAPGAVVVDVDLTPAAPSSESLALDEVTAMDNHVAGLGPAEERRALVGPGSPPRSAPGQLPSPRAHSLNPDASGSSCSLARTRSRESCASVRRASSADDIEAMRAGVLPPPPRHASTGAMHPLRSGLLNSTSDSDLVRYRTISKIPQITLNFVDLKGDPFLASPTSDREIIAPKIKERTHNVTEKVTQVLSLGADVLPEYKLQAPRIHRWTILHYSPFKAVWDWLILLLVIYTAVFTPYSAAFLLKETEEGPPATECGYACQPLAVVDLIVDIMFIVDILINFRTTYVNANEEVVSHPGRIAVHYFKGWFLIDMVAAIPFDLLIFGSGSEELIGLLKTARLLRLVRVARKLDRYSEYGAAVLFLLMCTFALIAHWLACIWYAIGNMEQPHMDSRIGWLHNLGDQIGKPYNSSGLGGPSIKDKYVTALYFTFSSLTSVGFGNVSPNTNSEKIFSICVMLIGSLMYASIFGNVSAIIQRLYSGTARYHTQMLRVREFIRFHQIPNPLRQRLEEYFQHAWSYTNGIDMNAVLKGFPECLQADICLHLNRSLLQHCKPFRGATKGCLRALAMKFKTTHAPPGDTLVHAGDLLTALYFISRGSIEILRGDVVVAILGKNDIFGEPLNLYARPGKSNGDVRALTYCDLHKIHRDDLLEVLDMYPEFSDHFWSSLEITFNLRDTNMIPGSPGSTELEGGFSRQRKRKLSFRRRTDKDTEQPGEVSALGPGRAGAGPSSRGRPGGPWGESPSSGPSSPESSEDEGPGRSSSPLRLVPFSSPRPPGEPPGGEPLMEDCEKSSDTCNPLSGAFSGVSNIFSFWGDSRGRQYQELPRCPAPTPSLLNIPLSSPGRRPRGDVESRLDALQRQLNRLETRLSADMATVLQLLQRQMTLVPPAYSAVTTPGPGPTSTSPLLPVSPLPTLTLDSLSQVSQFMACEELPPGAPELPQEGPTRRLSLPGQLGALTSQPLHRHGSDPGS

solubility [2]: 6 µM (≈ 2.88 µg/mL) | efflux ratio at 10 µM [3]: 2.6 | fraction unbound [4]: 0.049 | fraction unbound [5]: 0.022 | fraction unbound [6]: 0.068 | fraction unbound [7]: 0.035 | hepatocyte CLint [8]: 17 µL/min/1e6 cells | hepatocyte CLint [9]: < 1 µL/min/1e6 cells | clearance [11]: 7 mL/min/kg | Vd [12]: 0.7 L/kg | half-life [13]: 120 min | bioavailability [14]: 100% | clearance [15]: 8 mL/min/kg | Vd [16]: 0.6 L/kg | bioavailability [17]: 79% | clearance [18]: 2 mL/min/kg | Vd [19]: 0.3 L/kg | half-life [20]: 240 min | bioavailability [21]: 69% | GI50 [29]: 3 nM | GI50 [30]: 9 nM | GI50 [31]: 16 nM | GI50 [32]: 22 nM | GI50 [33]: 1 nM | GI50 [34]: 8 nM | GI50 [35]: 3 nM | GI50 [36]: 14 nM | GI50 [37]: 3 nM | GI50 [38]: 18 nM
SMILES: COCCOc1cc(F)c2c(Nc3ccc(NC(=O)Cn4cc(C(C)C)nn4)cc3)ncnc2c1
GI50 at 72 h [1]: > 10 µM | IC50 [10]: > 33.3 µM | inhibition (Mus musculus [22]): Active | inhibition (Mus musculus [23]): Active | inhibition (Mus musculus [24]): Active | inhibition (Mus musculus [25]): Active | inhibition in vivo at 2 mg/kg (BaF3 [26]): 5% | inhibition in vivo at 20 mg/kg (BaF3 [27]): > 100% | Activity (BaF3 [28]): 44%
